Key:
[1] = target: T1, Estrogen receptor (Mus musculus) (UniProt O08537+P19785); assay: […] estrogenic effect in immature mice at 500 ug; assay type: functional
How it was run: (§1)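 Uterotrophic assay in immature female NMRI mice (10–12 g at start; 10 per group). Test compound in olive oil given sc daily for three consecutive days. Uteri removed 24 h after the last injection, fixed in Bouin's solution, dried and weighed. Estrogenic effect read as stimulation of uterine growth.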

Mus musculus [2] = assay: (§2) In vivo inhibition of hormone-dependent MXT mammary tumor in mice; assay type: functional
How it was run: (§3)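 MXT tumor pieces (~2 mm3) implanted sc into female 8-week-old BDF1 mice, randomized into groups of 10. From day 1 after transplant, compound in olive oil given sc 3 times weekly (equimolar doses) for 6 weeks. Tumors excised and weighed. T/C % = treated/solvent-control tumor weight × 100 (mean of 10); uterus T/C also recorded.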

Mus musculus [3] = assay: as §2; assay type: functional; how it was run: as §3; remark: listed apart in the source
[4] = target: T1, Estrogen receptor (Mus musculus); assay: In vivo anti-estrogenic effect in immature mice at 100 ug; assay type: functional, organism-based
How it was run: (§4)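 Antiuterotrophic assay in immature female NMRI mice (10–12 g; 10 per group) with estrone-stimulated uterine growth. Test compound in olive oil given sc daily for 3 consecutive days. Uteri taken 24 h after the final dose, Bouin-fixed, dried and weighed. Antiestrogenic effect measured as inhibition of the estrone-driven uterine growth.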

[5] = target: T1, Estrogen receptor (Mus musculus); assay: […] estrogenic effect in immature mice at 1 ug; assay type: functional; how it was run: as §1
[6] = target: T1, Estrogen receptor (Mus musculus); assay: In vivo anti-estrogenic effect in immature mice at 5 ug; assay type: functional, organism-based; how it was run: as §4
[7] = target: T1, Estrogen receptor (Mus musculus); assay: In vivo anti-estrogenic effect in immature mice at 0.5 ug; assay type: functional, organism-based; how it was run: as §4

T1 sequence (O08537 whole entry, looked up): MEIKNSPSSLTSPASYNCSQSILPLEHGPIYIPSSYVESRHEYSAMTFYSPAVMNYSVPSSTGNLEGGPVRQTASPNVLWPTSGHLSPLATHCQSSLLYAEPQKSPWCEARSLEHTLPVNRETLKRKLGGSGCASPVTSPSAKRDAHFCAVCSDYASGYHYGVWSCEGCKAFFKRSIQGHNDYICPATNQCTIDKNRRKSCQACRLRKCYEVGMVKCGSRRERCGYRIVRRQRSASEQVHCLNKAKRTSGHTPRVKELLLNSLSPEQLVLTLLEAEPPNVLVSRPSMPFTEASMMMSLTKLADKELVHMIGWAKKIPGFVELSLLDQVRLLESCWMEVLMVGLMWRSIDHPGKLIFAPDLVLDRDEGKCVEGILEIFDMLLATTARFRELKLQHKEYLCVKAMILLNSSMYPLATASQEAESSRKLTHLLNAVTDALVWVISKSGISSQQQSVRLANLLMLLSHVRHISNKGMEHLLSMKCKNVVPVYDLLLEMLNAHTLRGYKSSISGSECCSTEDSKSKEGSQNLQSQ
T1 sequence (P19785 whole entry, looked up): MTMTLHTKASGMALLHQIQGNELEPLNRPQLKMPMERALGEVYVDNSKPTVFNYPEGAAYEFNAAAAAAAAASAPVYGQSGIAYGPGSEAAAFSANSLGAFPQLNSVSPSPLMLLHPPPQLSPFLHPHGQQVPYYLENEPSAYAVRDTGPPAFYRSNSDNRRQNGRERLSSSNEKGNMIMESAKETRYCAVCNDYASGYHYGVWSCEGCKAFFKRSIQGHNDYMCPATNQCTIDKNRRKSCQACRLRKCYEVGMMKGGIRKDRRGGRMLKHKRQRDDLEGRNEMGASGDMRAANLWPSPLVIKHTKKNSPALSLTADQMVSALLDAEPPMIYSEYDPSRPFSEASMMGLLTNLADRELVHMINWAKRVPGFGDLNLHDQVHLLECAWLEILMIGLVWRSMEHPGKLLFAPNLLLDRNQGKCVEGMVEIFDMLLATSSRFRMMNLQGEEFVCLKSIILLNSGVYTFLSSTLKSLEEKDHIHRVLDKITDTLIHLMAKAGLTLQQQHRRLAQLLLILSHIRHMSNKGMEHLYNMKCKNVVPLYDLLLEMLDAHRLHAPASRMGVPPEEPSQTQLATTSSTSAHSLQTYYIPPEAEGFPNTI

| SMILES | estrogenic effect [1] | T/C (Mus musculus [2]) | T/C (Mus musculus [3]) | inhibition [4] | inhibition [5] | inhibition [6] | inhibition [7] |
| --- | --- | --- | --- | --- | --- | --- | --- |
| CCC(=C(c1ccc(OC(C)=O)c(OC(C)=O)c1)c1ccc(OC(C)=O)c(OC(C)=O)c1)c1ccccc1 | 13% | 107% | 134% | 54% |  |  |  |
| CC/C(=C(/c1ccccc1)c1ccc(OC(C)=O)c(OC(C)=O)c1)c1cccc(OC(C)=O)c1 |  | 103% | 35% |  |  |  |  |
| CC/C(=C(/c1ccccc1)c1cccc(OC(C)=O)c1)c1ccc(OC(C)=O)c(OC(C)=O)c1 | 61% | 123% | 2% |  |  |  |  |
| CCC(=C(c1ccc(OC(C)=O)cc1)c1ccc(OC(C)=O)c(OC(C)=O)c1)c1ccccc1 |  |  |  | 61% |  |  |  |
| CC/C(=C(/c1ccccc1)c1ccc(OC(C)=O)c(OC(C)=O)c1)c1ccc(OC(C)=O)c(OC(C)=O)c1 | 67% | 99% | 84% |  |  |  |  |
| CC/C(=C(\c1ccccc1)c1ccc(OC(C)=O)cc1)c1ccc(OC(C)=O)c(OC(C)=O)c1 |  | 195% | 1% |  |  |  |  |
| CC/C(=C(\c1ccccc1)c1ccc(OC(C)=O)c(OC(C)=O)c1)c1cccc(OC(C)=O)c1 |  | 115% | 82% |  |  |  |  |
| CC/C(=C(\c1ccccc1)c1ccc(OCCN(C)C)cc1)c1ccccc1 [TAMOXIFEN] |  | 92% | 10% |  |  |  |  |
| CCC(=C(c1ccccc1)c1ccccc1)c1ccc(OC(C)=O)c(OC(C)=O)c1 |  | 115% | 9% |  | 18% |  |  |
| CC/C(=C(\c1ccccc1)c1ccc(OC(C)=O)c(OC(C)=O)c1)c1ccc(OC(C)=O)cc1 |  | 113% | 40% |  |  |  |  |
| CC/C(=C(/c1ccccc1)c1ccc(OC(C)=O)c(OC(C)=O)c1)c1ccc(OC(C)=O)cc1 |  | 113% | 22% |  |  |  |  |
| CC/C(=C(\c1ccccc1)c1cccc(OC(C)=O)c1)c1ccc(OC(C)=O)c(OC(C)=O)c1 | 63% | 87% | 30% |  |  | 53% |  |
| CC/C(=C(/c1ccccc1)c1ccc(OC(C)=O)cc1)c1ccc(OC(C)=O)c(OC(C)=O)c1 |  | 183% | 2% |  |  |  |  |
| CC/C(=C(/c1ccc(OC(C)=O)cc1)c1ccc(OC(C)=O)c(OC(C)=O)c1)c1ccccc1 |  | 99% | 44% |  |  |  | 0% |
| CC/C(=C(\c1ccccc1)c1ccc(OC(C)=O)c(OC(C)=O)c1)c1ccccc1 | 77% | 107% | 19% |  |  |  |  |
| CC/C(=C(\c1ccccc1)c1ccc(OC(C)=O)c(OC(C)=O)c1)c1ccc(OC(C)=O)c(OC(C)=O)c1 | 77% | 90% | 75% |  |  |  |  |
| CC/C(=C(/c1ccccc1)c1ccc(OC(C)=O)c(OC(C)=O)c1)c1ccccc1 | 66% | 106% | 17% |  |  |  |  |
| CC/C(=C(\c1ccc(OC(C)=O)cc1)c1ccc(OC(C)=O)c(OC(C)=O)c1)c1ccccc1 |  | 125% | 23% |  |  |  | 38% |
